How the values were obtained:
[1] = system: Hh signaling in Sufu-/- MEFs; assay: Gli1 and Ptc1 mRNA transcripts in Sufu-/- mouse embryonic fibroblasts; type: cell-based; details: 10 μM, normalized to GAPDH
[2] = system: primary cilium of NIH3T3 cells; assay: Cilium structure and IFT88 in NIH3T3 cells; type: cell-based
[3] = system: Gli2-driven Gli-Luc activity; assay: Gli-Luc activity in cells transiently overexpressing Gli2; type: cell-based; details: transient Gli2 overexpression
PDE11A4 = PDE11A4 (Homo sapiens, UniProt Q9HCR9); assay: PDE dose-response assay, PDE11A4; type: biochemical
[4] = system: Hh-target gene Patched (Ptc)-1 expression; assay: Whole-mount in situ hybridization for Ptc1 in zebrafish embryos; type: in vivo; details: 1 μM; 12 hpf and 48 hpf
[5] = system: PDE4D3-induced Hh signaling (Shh-Light2 cells); assay: Hh reporter activity in Shh-Light2 cells transfected with PDE4D3; type: cell-based, mouse; details: 5 μM
Method in brief: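 Hh reporter cells were transiently transfected with wild-type PDE4D3, dominant-negative PDE4D3 or empty pCS2 vector as control. Wild-type transfectants received 5 μM test compound. Reporter activity is reported as mean ± SEM and compared with vector control or untreated wild-type transfectants.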

[6] = system: Hh signaling (Shh-Light2 cells); assay: Gli-luciferase reporter in Shh-Light2 cells stimulated with Shh; type: cell-based, mouse; details: for Shh-responsive Gli-luciferase reporter activity: stimulated with Shh conditioned medium, significant starting at 1 μM
Method in brief: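 Mouse Shh-Light2 Gli-responsive luciferase reporter cells were stimulated with Shh conditioned medium and then treated with increasing concentrations of test compound. Luciferase output was read as relative luciferase units (RLU), n = 4 per condition, reported as mean ± SEM with p-values.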

PDE4D3 = PDE4D3 (Homo sapiens, UniProt Q08499); assay: PDE dose-response assay, PDE4D3; type: biochemical
PKA [7] = assay: Western blot of phospho-T197-PKA in NIH3T3 whole cell lysates; type: cell-based; details: SAG 20 nM plus 5 μM compound
Method in brief: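 NIH3T3 cells were left unstimulated or treated with SAG (20 nM), with or without test compound (5 μM). Whole-cell lysates were immunoblotted for phospho-T197 PKA catalytic subunit, with α-tubulin as loading control.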

[8] = system: Gli3FL to Gli3R processing; assay: Western blot of Gli3 processing in SAG-stimulated C3H10T1/2 cells; type: cell-based; details: SAG 100 nM 24 h; Egm 10 μM, FSK 30 μM
Method in brief: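 C3H10T1/2 cells were left unstimulated or stimulated with SAG (100 nM, 24 h), alone or with test compound (10 μM) or forskolin (30 μM). Whole-cell lysates were immunoblotted for full-length and repressor Gli3, with α-tubulin as loading control and infrared detection; n = 3.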

[9] = system: Hh signaling (Shh-Light2 cells); assay: Gli-Luc reporter stimulated with Smo agonist purmorphamine; type: cell-based, mouse; details: purmorphamine 3 μM; significant starting at 0.5 μM
21 phosphatases = assay: Counter-screen, phosphatase panel
442 kinases = assay: Counter-screen, kinase panel
PDE3A = PDE3A (Homo sapiens, UniProt Q14432); assay: PDE dose-response assay, PDE3A; type: biochemical
[10] = system: Gli2FL nuclear accumulation; assay: Western blot of nuclear full length Gli2 in SAG-stimulated NIH3T3 cells; type: cell-based; details: SAG 100 nM 1.5 h; Egm 10 μM, FSK 30 μM
Method in brief: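 NIH3T3 cells were left unstimulated or stimulated with SAG (100 nM, 1.5 h), alone or with test compound (10 μM) or forskolin (30 μM), then fractionated. Full-length Gli2 was blotted in nuclear (Lamin-A/C control, n = 4) and whole-cell (α-tubulin control, n = 2) fractions. Output was the ratio of normalized nuclear to normalized whole-cell Gli2.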

Smo = Smo (Homo sapiens, UniProt Q99835); type: binding; details: 5 nM BODIPY-cyclopamine; concentrations up to 10 μM
PDE10A2 = PDE10A2 (Homo sapiens, UniProt Q9Y233); assay: PDE dose-response assay, PDE10A2; type: biochemical
[11] = system: BMP (Bone Morphogenic Protein) signaling; assay: BMP developmental signaling pathway test; type: cell-based
PDE super-family members = assay: In vitro PDE activity screen across PDE super-family members; type: biochemical; details: 20 μM; PDE4D3 and three other members
[12] = system: Gli2 ciliary localization in MEFs; assay: Gli2 trafficking to primary cilium in SAG-stimulated MEFs; type: cell-based, mouse; details: co-treatment SAG 20 nM and 5 μM compound
PKA [13] = assay: Immunostaining of phospho-T197-PKA in NIH3T3 cells; type: cell-based; details: SAG 20 nM plus 5 μM compound

Chain of PDE4D3 (Q08499 1-673 isoform Q08499-2): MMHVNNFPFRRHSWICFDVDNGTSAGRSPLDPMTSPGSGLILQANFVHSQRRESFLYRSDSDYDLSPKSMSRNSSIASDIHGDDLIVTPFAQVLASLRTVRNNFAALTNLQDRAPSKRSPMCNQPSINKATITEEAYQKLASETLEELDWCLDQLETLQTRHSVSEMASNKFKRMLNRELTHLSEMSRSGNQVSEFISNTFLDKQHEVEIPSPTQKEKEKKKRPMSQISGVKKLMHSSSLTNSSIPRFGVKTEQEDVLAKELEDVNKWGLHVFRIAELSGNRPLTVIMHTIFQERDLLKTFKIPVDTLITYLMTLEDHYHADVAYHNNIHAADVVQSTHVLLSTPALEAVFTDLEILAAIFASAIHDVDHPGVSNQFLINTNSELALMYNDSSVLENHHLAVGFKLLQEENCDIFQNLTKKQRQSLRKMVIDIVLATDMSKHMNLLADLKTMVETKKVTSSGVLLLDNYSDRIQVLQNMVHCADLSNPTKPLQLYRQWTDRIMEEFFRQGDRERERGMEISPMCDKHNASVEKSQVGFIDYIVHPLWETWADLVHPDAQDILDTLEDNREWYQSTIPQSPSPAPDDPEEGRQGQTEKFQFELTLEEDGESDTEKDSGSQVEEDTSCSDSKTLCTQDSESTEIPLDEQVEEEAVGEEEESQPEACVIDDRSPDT
Chain of Smo (Q99835 28-787): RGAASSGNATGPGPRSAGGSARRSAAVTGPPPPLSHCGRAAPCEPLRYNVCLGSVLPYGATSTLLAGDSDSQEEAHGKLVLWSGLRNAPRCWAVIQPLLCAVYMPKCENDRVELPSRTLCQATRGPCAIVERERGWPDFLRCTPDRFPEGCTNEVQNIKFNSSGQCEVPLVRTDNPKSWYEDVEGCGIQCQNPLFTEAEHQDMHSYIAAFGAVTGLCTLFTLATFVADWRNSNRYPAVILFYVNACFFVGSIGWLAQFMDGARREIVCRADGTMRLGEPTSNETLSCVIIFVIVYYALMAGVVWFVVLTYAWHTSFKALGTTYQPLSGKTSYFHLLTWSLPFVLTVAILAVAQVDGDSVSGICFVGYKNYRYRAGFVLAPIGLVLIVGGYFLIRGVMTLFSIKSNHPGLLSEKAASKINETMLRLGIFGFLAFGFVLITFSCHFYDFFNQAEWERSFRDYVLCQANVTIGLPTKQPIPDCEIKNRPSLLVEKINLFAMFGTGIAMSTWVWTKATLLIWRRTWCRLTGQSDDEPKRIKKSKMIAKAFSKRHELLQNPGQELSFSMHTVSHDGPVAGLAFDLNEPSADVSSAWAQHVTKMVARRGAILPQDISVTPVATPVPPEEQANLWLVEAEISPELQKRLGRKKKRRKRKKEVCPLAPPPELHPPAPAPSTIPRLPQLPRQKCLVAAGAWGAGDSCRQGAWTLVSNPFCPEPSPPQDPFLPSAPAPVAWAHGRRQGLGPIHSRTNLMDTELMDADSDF
Chain of PDE10A2 (Q9Y233 267-1055, species assumed): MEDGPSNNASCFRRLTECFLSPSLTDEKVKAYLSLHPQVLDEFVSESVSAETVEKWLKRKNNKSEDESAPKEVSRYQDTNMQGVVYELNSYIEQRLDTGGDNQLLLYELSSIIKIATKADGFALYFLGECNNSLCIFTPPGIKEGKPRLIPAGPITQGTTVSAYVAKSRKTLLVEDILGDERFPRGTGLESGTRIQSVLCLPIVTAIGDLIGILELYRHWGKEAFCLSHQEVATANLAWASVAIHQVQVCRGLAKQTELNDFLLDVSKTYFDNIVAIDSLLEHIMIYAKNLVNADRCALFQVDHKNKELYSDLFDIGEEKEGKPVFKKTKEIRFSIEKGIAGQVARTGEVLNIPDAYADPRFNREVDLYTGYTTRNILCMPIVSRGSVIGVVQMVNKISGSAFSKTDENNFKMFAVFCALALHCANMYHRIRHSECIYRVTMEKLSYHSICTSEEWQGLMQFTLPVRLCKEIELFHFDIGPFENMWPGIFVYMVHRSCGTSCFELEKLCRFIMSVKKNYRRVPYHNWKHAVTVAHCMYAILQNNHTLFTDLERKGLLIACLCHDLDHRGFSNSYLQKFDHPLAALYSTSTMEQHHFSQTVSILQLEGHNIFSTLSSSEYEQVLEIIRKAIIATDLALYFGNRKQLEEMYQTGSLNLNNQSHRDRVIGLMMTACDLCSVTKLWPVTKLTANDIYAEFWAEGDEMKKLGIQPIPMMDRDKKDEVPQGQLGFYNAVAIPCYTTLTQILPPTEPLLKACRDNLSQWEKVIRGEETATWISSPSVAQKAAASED
Chain of PDE3A (Q14432 whole entry, species assumed): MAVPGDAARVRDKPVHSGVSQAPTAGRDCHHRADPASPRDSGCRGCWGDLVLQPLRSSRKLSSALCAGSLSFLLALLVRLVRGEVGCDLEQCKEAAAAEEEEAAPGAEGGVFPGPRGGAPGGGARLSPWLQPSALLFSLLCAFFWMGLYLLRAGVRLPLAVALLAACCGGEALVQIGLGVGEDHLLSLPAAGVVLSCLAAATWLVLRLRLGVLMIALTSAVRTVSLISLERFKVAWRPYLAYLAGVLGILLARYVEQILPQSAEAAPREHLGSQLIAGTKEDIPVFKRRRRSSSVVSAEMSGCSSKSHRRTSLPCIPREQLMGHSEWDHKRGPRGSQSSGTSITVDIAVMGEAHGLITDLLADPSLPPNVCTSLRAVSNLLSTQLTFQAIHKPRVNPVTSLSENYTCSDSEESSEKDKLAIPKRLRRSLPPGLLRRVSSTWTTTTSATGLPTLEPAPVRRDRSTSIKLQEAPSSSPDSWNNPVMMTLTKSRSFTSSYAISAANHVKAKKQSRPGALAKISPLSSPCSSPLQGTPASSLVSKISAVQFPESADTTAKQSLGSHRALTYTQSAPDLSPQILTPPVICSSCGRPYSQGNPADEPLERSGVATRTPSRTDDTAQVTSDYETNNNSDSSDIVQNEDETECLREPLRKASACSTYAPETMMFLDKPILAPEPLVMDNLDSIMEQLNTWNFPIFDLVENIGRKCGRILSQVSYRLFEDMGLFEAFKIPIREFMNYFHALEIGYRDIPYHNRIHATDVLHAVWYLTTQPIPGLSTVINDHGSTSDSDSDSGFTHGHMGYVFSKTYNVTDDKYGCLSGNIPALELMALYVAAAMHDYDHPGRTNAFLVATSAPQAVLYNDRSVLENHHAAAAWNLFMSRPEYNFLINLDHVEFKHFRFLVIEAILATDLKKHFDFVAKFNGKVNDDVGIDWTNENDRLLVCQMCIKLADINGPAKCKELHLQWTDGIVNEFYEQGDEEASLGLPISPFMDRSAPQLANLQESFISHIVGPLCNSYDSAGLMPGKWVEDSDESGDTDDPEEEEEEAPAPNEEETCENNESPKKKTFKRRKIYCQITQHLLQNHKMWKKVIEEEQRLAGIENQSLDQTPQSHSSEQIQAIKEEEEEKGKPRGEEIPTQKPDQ
Chain of PDE11A4 (Q9HCR9 whole entry, species assumed): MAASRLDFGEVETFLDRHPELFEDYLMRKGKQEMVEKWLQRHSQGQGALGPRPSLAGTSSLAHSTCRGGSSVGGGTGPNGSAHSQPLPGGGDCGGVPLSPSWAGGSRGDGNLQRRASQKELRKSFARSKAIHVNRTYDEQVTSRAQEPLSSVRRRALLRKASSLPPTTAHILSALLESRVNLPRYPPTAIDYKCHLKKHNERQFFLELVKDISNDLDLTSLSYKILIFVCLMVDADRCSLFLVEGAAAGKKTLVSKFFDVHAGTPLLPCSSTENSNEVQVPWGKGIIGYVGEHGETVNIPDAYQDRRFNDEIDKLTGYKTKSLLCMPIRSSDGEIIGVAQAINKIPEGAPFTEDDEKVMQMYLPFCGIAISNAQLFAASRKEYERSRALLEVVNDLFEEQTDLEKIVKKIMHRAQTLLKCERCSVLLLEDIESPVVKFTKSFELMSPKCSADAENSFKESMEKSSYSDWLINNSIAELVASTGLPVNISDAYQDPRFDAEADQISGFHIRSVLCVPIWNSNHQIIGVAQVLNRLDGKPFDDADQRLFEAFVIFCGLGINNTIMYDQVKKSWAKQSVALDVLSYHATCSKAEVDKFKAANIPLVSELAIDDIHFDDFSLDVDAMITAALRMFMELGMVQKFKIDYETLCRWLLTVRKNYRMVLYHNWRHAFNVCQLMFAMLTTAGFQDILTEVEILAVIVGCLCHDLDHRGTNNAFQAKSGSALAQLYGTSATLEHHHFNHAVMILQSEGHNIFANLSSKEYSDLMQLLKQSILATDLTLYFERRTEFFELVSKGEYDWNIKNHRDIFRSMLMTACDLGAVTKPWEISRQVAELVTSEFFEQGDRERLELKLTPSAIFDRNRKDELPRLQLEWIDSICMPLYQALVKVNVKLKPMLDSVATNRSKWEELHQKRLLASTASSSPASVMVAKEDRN

With `CC1=C2C[C@H]3[C@@H](CC=C4C[C@@H](O)CC[C@@]43C)[C@@H]2CC[C@]12O[C@@H]1C[C@H](C)CN[C@H]1[C@H]2C` [cyclopamine, reference compound] the Gli1 transcription level [1] was “no inhibition” and the Ptc1 transcription level [1] was “no inhibition”.

In the case of `C=C(C)Cn1c(SCC(=O)c2cccs2)nc2sc3c(c2c1=O)CCCC3` [eggmanone, 3-(2-methylallyl)-2-((2-oxo-2-(thiophen-2-yl)ethyl)thio)-5,6,7,8-tetrahydrobenzo[4,5]thieno[2,3-d]pyrimidine-4(3H)-one], the “ciliary transport protein IFT88” value [2] is reported as “remained intact”, the “cilium structure (Arl13b staining)” value [2] is reported as “unaffected” and the “Gli-Luc activity in cells overexpressing Gli2” value [3] is reported as “retained Gli-Luc activity”. For the same compound, the IC50 (PDE11A4) was 4.08 µM, the “Ptc1 expression in adaxial cells, pectoral fin fields and somites” value [4] was “abrogation of the Hh-target gene Patched (Ptc)-1 expression” and the “Hh reporter activity induced by wild type PDE4D3 overexpression” value [5] was “abolished”. The “Shh-responsive Gli-luciferase reporter activity” value [6] was “inhibited Hh-inducible Gli-responsive luciferase (Gli-Luc) activity in a dose-dependent manner”, the IC50 (PDE4D3) was 0.072 µM and the “selectivity for PDE4D3 over other PDEs” value (PDE4D3; versus PDE3A, PDE10A2, PDE11A4) was 40- to 50 fold. For the same compound, the “p-PKA levels in whole cell lysates” value (PKA [7]) was “no significant increase”, the Gli3R formation [8] was “restored Gli3R formation” and the “purmorphamine-induced Gli-Luc reporter activity” value [9] was “inhibited purmorphamine-induced (3 μM) Gli-Luc reporter activity in a dose-dependent manner”. The “inhibition of phosphatases in panel” value (21 phosphatases) was ≤ 50%, the Gli1 transcription level [1] was “significantly reduced” and the Ptc1 transcription level [1] was “significantly reduced”. For the same compound, the “inhibition of kinases in panel” value (442 kinases) was ≤ 50%, the IC50 (PDE3A) was 3 µM and the “nuclear accumulation of Gli2FL” value [10] was “inhibited”. The “competition for Smo binding with BODIPY-cyclopamine” value (Smo) was “failed to compete”, the IC50 (PDE10A2) was 3.05 µM and the “effect on BMP signaling” value [11] was “not perturbed”. The “inhibition of PDE activity” value (PDE super-family members) was ≥ 50%, the “Gli2 localization to primary cilium” value [12] was “properly localized to the proximal tip of the cilium” and the “phospho-T197-PKA at base of primary cilium / basal body” value (PKA [13]) was “significant increase in PKA activity at the base of the primary cilium”.

For `C=C[C@@]1(C)CC(=O)[C@]2(O)[C@@]3(C)[C@@H](O)CCC(C)(C)[C@@H]3[C@H](O)[C@H](OC(C)=O)[C@@]2(C)O1` [forskolin, reference compound], the Gli3R formation [8] was “restored Gli3R formation” and the “nuclear accumulation of Gli2FL” value [10] was “inhibited”.

In the case of `COc1ccc(C2CNC(=O)C2)cc1OC1CCCC1` (stereo not drawn) [rolipram], the “potency in Gli-Luc reporter assay relative to eggmanone” value ([6]; stimulated with Shh) is reported as “lower potency than eggmanone” and the “Shh-responsive Gli-luciferase reporter activity” value [6] is reported as “did reduce Hh signaling levels”.
